The source of these data is BindingDB's records for doi:10.1021/jm0101702 (Abbott Laboratories, 2001).

As a reminder, the IC50 is the concentration at which inhibition is half-maximal.

Where only a bound is given, the exact number is not on record here.

Experiment [1] has as its target T1, Vascular cell adhesion protein 1 (Homo sapiens, UniProt P19320).
T1 sequence (P19320 whole entry): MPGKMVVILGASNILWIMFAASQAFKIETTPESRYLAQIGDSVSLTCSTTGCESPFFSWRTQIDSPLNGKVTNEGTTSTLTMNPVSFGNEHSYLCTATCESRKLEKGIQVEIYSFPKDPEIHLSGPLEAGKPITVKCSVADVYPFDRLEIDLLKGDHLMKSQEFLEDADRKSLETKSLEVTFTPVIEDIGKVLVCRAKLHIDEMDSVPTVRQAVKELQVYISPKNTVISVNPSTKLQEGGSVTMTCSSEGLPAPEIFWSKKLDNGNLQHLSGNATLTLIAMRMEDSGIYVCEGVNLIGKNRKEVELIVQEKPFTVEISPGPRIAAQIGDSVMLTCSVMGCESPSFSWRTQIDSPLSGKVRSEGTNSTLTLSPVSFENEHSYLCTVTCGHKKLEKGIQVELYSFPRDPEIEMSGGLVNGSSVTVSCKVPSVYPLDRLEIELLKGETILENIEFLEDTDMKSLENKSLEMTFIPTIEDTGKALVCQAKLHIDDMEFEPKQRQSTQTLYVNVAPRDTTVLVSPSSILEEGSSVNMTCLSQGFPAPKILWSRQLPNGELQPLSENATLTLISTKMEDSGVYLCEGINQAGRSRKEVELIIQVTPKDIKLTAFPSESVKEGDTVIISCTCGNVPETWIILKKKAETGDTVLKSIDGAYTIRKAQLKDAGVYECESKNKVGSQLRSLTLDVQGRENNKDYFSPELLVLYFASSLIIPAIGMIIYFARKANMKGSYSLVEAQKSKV
The experiment can be described thus: In vitro inhibitory potency compared to TNF-alpha induced VCAM-1 in human endothelial cells (ELISA assay). A digest of the protocol: (§1)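 Whole-cell ELISA on primary HUVECs plated at 5 × 10^4 cells/mL in EBM/2% FBS with growth supplements. Compound preincubated 24 h at 37 °C, then inducer added (TNFα at 5 ng/mL final, or IL-1β or PMA in its place) for 6 h at 37 °C. Mouse monoclonal anti-E-selectin, anti-ICAM-1 or anti-VCAM-1 was applied overnight at 4 °C, then HRP anti-mouse IgG. Detection with OPD, A490. Triplicate assays.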

Experiment [2] concerns the target T1, Vascular cell adhesion protein 1. Briefly: In vitro inhibitory potency compared to IL1-beta induced VCAM-1 in human endothelial cells (ELISA assay). Summed up: as §1
(In general: In an ELISA, binding on a coated surface is turned into a signal by an enzyme label.)

The target is the same in experiment [3]. The experiment can be described thus: In vitro inhibitory potency compared to PMA induced VCAM-1 in human endothelial cells (ELISA assay). A digest of the protocol:
as §1

Experiment [4] is described as follows: Inhibition of VCAM-1 in human endothelial cells.
Experiment [5] addresses T1, Vascular cell adhesion protein 1. Briefly: In vitro inhibitory potency compared to IL1-beta induced VCAM-1 expression in human endothelial cells (ELISA assay). A digest of the protocol:
(§2)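 Primary HUVECs seeded at 5 × 10^4 cells/mL in EBM/2% FBS with EGF, bovine brain extract and gentamicin. Compound added next day for 24 h at 37 °C, then inducer (IL-1β or PMA, level not stated) for 6 h at 37 °C. Whole-cell ELISA used mouse monoclonal anti-ICAM-1 or anti-VCAM-1, HRP donkey anti-mouse IgG and OPD, read at 490 nm. Run in triplicate.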

For experiment [6] the target is unchanged. The experiment can be described thus: In vitro inhibitory potency compared to PMA induced VCAM-1 expression in human endothelial cells (ELISA assay). A digest of the protocol: as §2
For experiment [7] the target is unchanged. Briefly: Inhibition of VCAM-1 in human endothelial cells. A digest of the protocol:
as §1

In the case of `NC(=O)c1cc2c(Oc3ccc(Br)cc3)cncc2s1` [4-(4-Bromo-phenoxy)-thieno[2,3-c]pyridine-2-carboxylic acid amide], the IC50 in experiment [1] turned out to be 8 nM; in experiment [2], 7 nM; in experiment [3] it was 20 nM; in experiment [4], 48 nM.

Turning to `CNC(=O)c1cc2c(Oc3ccc(Cl)cc3)cncc2s1` [4-(4-Chloro-phenoxy)-thieno[2,3-c]pyridine-2-carboxylic acid methylamide], the results for the IC50 in experiment [5], in experiment [6] and in experiment [4] were 70 nM, 200 nM and over 1000 nM, respectively.

Turning to `Cc1ccc(Sc2cncc3sc(C(N)=O)cc23)cc1` [4-p-Tolylsulfanyl-thieno[2,3-c]pyridine-2-carboxylic acid amide], in experiment [7], the IC50 was over 1000 nM.

For `CNC(=O)c1cc2c(Oc3ccc(COCCOCCOC)cc3)cncc2s1` [4-{4-[2-(2-Methoxy-ethoxy)-ethoxymethyl]-phenoxy}-thieno[2,3-c]pyridine-2-carboxylic acid methylamide], the IC50 in experiment [1] is 30 nM; in experiment [2] it was 20 nM; in experiment [3] it was 20 nM; in experiment [4], 120 nM.
